In brackets after ≈: the same amount, converted by molar mass. Activity calls are given as the source filed them. The rule behind the calls is not given here.
Tests used:
[1] = Binding affinity to Mycobacterium tuberculosis CYP121A1 expressed in Escherichia coli TG1 (DE3) by UV-visible scanning spectrophotometric analysis
Outline: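 Purified CYP121A1 (typically 3–5 μM) in 100 mM KPi, 200 mM KCl, pH 7.85, 0.004% Triton X-100, at 28 °C. Ligand added stepwise from DMSO stocks until no further spectral change. ΔAmax (peak minus trough of difference spectra) was plotted against [ligand] and fitted to a hyperbolic or Hill equation. Triplicate titrations were run and Kd was averaged.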

[2] = system: Mycobacterium tuberculosis; assay: Binding affinity to Mycobacterium tuberculosis CYP121A1 expressed in Escherichia coli TG1 (DE3) assessed as Soret peak shift by UV-visible scanning spectrophotometric analysis
Outline: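 Purified CYP121A1 (typically 3–5 μM) titrated at 28 °C in 100 mM KPi, 200 mM KCl, pH 7.85, 0.004% Triton X-100. Ligand added stepwise from DMSO stocks until saturation. Spectra 250–800 nm were recorded. Soret shift was judged from the difference spectra, with a red shift taken as type II.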

[3] = system: Mycobacterium tuberculosis; assay: Antimycobacterial activity against Mycobacterium tuberculosis H37Rv after 7 days by resazurin microtiter assay; type: functional; conditions: 168 h
Outline: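 M. tuberculosis H37Rv grown in 7H9 with 10% OADC at 37 °C to mid-log (OD600 0.4–0.6). Inoculum adjusted to McFarland no. 1, diluted 1:20. Compounds from DMSO stocks, final 0.39–100 μg/mL; rifampicin 0.004–1 μg/mL as control. After 7 days at 37 °C, 0.01% resazurin added, read 24 h later by fluorescence (530/590 nm). MIC = lowest concentration giving 90% inhibition.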

With O=C(NCCn1ccnc1)c1cn(-c2ccccc2)nc1-c1ccccc1 the Kd [1] was 394 µM, the Activity [2] was 416 to 418 nm and the MIC90 [3] was > 100 µg/mL.

In the case of Clc1ccccc1C(c1ccccc1)(c1ccccc1)n1ccnc1 [CLOTRIMAZOLE], the MIC90 [3] is reported as 20 µg/mL (≈ 58 µM).

In the case of c1ccc(-c2nn(-c3ccccc3)cc2Cn2ccnc2)cc1, the Kd [1] is reported as 2.63 µM, the Activity [2] is reported as 416 to 424 nm and the MIC90 [3] is reported as 12.5 µg/mL (≈ 41.6 µM).

With Clc1ccc(-c2nn(-c3ccccc3)cc2Cn2ccnc2)cc1 the Kd [1] was 7.42 µM, the Activity [2] was 416 to 422 nm and the MIC90 [3] was 12.5 µg/mL (≈ 37.3 µM).

With O=C(NCCn1ccnc1)c1cn(-c2ccccc2)nc1-c1ccc(F)cc1 the Activity [2] was “inactive” and the MIC90 [3] was > 100 µg/mL.

For COc1ccc(-c2nn(-c3ccccc3)cc2Cn2cncn2)cc1, the Kd [1] was 96.5 µM, the Activity [2] was 416 to 420 nm and the MIC90 [3] was 25 µg/mL (≈ 75.4 µM).

In the case of OC(Cn1cncn1)(Cn1cncn1)c1ccc(F)cc1F [FLUCONAZOLE], the MIC90 [3] is reported as > 100 µg/mL.

With O=C(NCCn1ccnc1)c1cn(-c2ccccc2)nc1-c1ccc(Cl)cc1 the Activity [2] was “inactive” and the MIC90 [3] was > 100 µg/mL.

In the case of Brc1ccc(-c2nn(-c3ccccc3)cc2Cn2cncn2)cc1, the Kd [1] is reported as 193 µM, the Activity [2] is reported as 416 to 418 nm and the MIC90 [3] is reported as 25 µg/mL (≈ 65.7 µM).

With c1ccc(-c2nn(-c3ccccc3)cc2Cn2cncn2)cc1 the Kd [1] was 73.5 µM, the Activity [2] was 416 to 422 nm and the MIC90 [3] was 50 µg/mL (≈ 166 µM).

Brc1ccc(-c2nn(-c3ccccc3)cc2Cn2ccnc2)cc1 showed a Kd [1] of 19.5 µM, an Activity [2] of 416 to 420 nm and an MIC90 [3] of 6.25 µg/mL (≈ 16.5 µM).

N#Cc1ccc(-c2nn(-c3ccccc3)cc2Cn2ccnc2)cc1 gave a Kd [1] of 45.9 µM, an Activity [2] of 416 to 418 nm and an MIC90 [3] of 100 µg/mL (≈ 307 µM).

Work on Cc1ccc(-c2nn(-c3ccccc3)cc2Cn2ccnc2)cc1 yielded a Kd [1] of 5.36 µM, an Activity [2] of 416 to 422 nm and an MIC90 [3] of 12.5 µg/mL (≈ 39.8 µM).

With COc1ccc(-c2nn(-c3ccccc3)cc2C(=O)NCCn2ccnc2)cc1 the Kd [1] was 314 µM, the Activity [2] was 416 to 418 nm and the MIC90 [3] was 100 µg/mL (≈ 258 µM).

With Fc1ccc(-c2nn(-c3ccccc3)cc2Cn2cncn2)cc1 the Kd [1] was 35.6 µM, the Activity [2] was 416 to 423 nm and the MIC90 [3] was 25 µg/mL (≈ 78.3 µM).

In the case of Cc1ccc(-c2nn(-c3ccccc3)cc2C(=O)NCCn2ccnc2)cc1, the Kd [1] is reported as 290 µM, the Activity [2] is reported as 416 to 418 nm and the MIC90 [3] is reported as > 100 µg/mL.

Clc1ccc(-c2nn(-c3ccccc3)cc2Cn2cncn2)cc1 showed a Kd [1] of 83.8 µM, an Activity [2] of 416 to 421 nm and an MIC90 [3] of 25 µg/mL (≈ 74.4 µM).

For N#Cc1ccc(-c2nn(-c3ccccc3)cc2Cn2cncn2)cc1, the Activity [2] was “inactive” and the MIC90 [3] was > 100 µg/mL.

In the case of COc1ccc(-c2nn(-c3ccccc3)cc2Cn2ccnc2)cc1, the Kd [1] is reported as 11.4 µM, the Activity [2] is reported as 416 to 421 nm and the MIC90 [3] is reported as 25 µg/mL (≈ 75.7 µM).

For Ic1ccc(-c2nn(-c3ccccc3)cc2Cn2cncn2)cc1, the Activity [2] was “inactive” and the MIC90 [3] was 50 µg/mL (≈ 117 µM).

With Fc1ccc(-c2nn(-c3ccccc3)cc2Cn2ccnc2)cc1 the Kd [1] was 4.16 µM, the Activity [2] was 416 to 424 nm and the MIC90 [3] was 25 µg/mL (≈ 78.5 µM).

Work on Ic1ccc(-c2nn(-c3ccccc3)cc2Cn2ccnc2)cc1 yielded a Kd [1] of 13.6 µM, an Activity [2] of 416 to 422 nm and an MIC90 [3] of 6.25 µg/mL (≈ 14.7 µM).

For Cc1ccc(-c2nn(-c3ccccc3)cc2Cn2cncn2)cc1, the Kd [1] was 187 µM, the Activity [2] was 416 to 418 nm and the MIC90 [3] was > 100 µg/mL.

Source: ChEMBL document CHEMBL4028912, “Novel Aryl Substituted Pyrazoles as Small Molecule Inhibitors of Cytochrome P450 CYP121A1: Synthesis and Antimycobacterial Evaluation” (J Med Chem, 2017)
